Results from ChEMBL document CHEMBL1126217, “Side-chain derivatives of biologically active nucleosides. 1. Side-chain analogs of 3'-azido-3'-deoxythymidine (AZT)” (J Med Chem, 1992).
In brackets after ≈: the same amount, converted by molar mass. Activity calls are given as the source filed them. No cut-off for these calls is given here.

Legend:
MT4 = test: Inhibitory activity toward HIV replication in MT-4 cells; format: functional, cell-based; conditions: Homo sapiens
Summary of the method: (§1)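 Infected cells mixed with serial compound dilutions (tested up to 200 μg/mL) and incubated 5 days at 37 °C. Viable cells counted microscopically in a hematocytometer by trypan blue exclusion to give 50% effective and cytotoxic concentrations.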

[1] = test system: Human immunodeficiency virus; test: Compound was evaluated for the cytotoxic concentration against HIV; format: functional; conditions: Human immunodeficiency virus 1; summary of the method: as §1
Human alphaherpesvirus 2 [2] = test: Inhibitory activity against herpes simplex virus type-2 (HSV-2) at a concentration 400 ug/mL; not effective; format: functional, organism-based
[3] = Inhibitory activity against herpes simplex virus type-1 (HSV-1) at a concentration 400 ug/mL; not effective; format: functional, organism-based; conditions: Human alphaherpesvirus 1
Vaccinia virus [4] = test: Inhibitory activity against Vaccinia virus(VV)at a concentration 400 ug/mL; not effective; format: functional, organism-based; conditions: Orthopoxvirus vaccinia
Vaccinia virus [5] = test: Inhibitory activity against Vaccinia virus(VV) at a concentration 400 ug/mL; not effective; format: functional, organism-based; conditions: Orthopoxvirus vaccinia
[6] = test system: Vesicular stomatitis virus; test: Inhibitory activity towards Vesicular stomatitis virus(VSV); format: functional
Vaccinia virus [7] = test: Inhibitory activity towards Vaccinia virus(VV); format: functional; conditions: Orthopoxvirus vaccinia
Human alphaherpesvirus 1 = test: Inhibitory activity towards herpes simplex virus type-1 (HSV-1)
Human alphaherpesvirus 2 [8] = test: Inhibitory activity towards herpes simplex virus type-2 (HSV-2)

| Structure (SMILES) | EC50 (MT4) [mg/L] | CC50 [1] [mg/L] | CC50 (Human alphaherpesvirus 2 [2]) | HSV-1 inhibitory activity [3] | CC50 (Vaccinia virus [4]) | CC50 (Vaccinia virus [5]) | CC50 [6] [mg/L] | CC50 (Vaccinia virus [7]) [mg/L] | CC50 (Human alphaherpesvirus 1) [mg/L] | CC50 (Human alphaherpesvirus 2 [8]) [mg/L] |
| --- | --- | --- | --- | --- | --- | --- | --- | --- | --- | --- |
| Cc1cn([C@H]2C[C@H](N=[N+]=[N-])[C@@H](CO)O2)c(=O)[nH]c1=O [ZIDOVUDINE] | 0.002 (≈ 0.00748 µM) | – | – | – | – | – | – | – | – | – |
| Cc1cn(C2CC(N=[N+]=[N-])C([C@H](C)O)O2)c(=O)[nH]c1=O (some centres not stated) | – | > 200 | inactive | inactive | inactive | – | – | – | – | – |
| Cc1cn(C2CC(N=[N+]=[N-])C(CCO)O2)c(=O)[nH]c1=O (configuration not stated) | – | 200 (≈ 711 µM) | inactive | inactive | – | inactive | – | – | – | – |
| Cc1cn(C2CC(N=[N+]=[N-])C([C@H](O)CO)O2)c(=O)[nH]c1=O (some centres not stated) | – | > 200 | inactive | inactive | inactive | – | – | – | – | – |
| Cc1cn(C2CC(N=[N+]=[N-])C([C@@H](O)CO)O2)c(=O)[nH]c1=O (some centres not stated) | – | 17.7 (≈ 59.5 µM) | inactive | inactive | inactive | – | – | – | – | – |
| Cc1cn(C2CC(N=[N+]=[N-])C([C@@H](C)O)O2)c(=O)[nH]c1=O (some centres not stated) | – | > 200 | – | – | – | – | > 400 | 300 (≈ 1070 µM) | 150 (≈ 533 µM) | 300 (≈ 1070 µM) |
